From paper PMC4716659 (European journal of medicinal chemistry, 2015)
In brackets after ≈: the same amount, converted by molar mass.

Columns and labels:
S. aureus USA500 (MRSA) [1] = assay: MIC, broth microdilution; format: cell-based, Staphylococcus aureus; details: Staphylococcus aureus, MRSA|USA500
S. aureus NRS194 (MRSA) [2] = assay: MBC, plating onto TSA; format: cell-based, Staphylococcus aureus; details: Staphylococcus aureus, MRSA|NRS194
S. aureus NRS19 (VISA) [3] = assay: MIC, broth microdilution; format: cell-based, Staphylococcus aureus; details: Staphylococcus aureus, NRS19|VISA
S. aureus USA 400 (MRSA) [4] = assay: MBC, plating onto TSA; format: cell-based, Staphylococcus aureus; details: Staphylococcus aureus, MRSA|USA400
S. aureus NRS194 (MRSA) [5] = assay: MIC, broth microdilution; format: cell-based, Staphylococcus aureus; details: Staphylococcus aureus, MRSA|NRS194
S. aureus VRS1 (VRSA) [6] = assay: MIC, broth microdilution; format: cell-based, Staphylococcus aureus; details: Staphylococcus aureus, VRSA
S. aureus VRS4 (VRSA) [7] = assay: MIC, broth microdilution; format: cell-based, Staphylococcus aureus; details: Staphylococcus aureus, VRSA
S. aureus NRS37 (VISA) [8] = assay: MBC, plating onto TSA; format: cell-based, Staphylococcus aureus; details: Staphylococcus aureus, NRS37|VISA
S. aureus USA500 (MRSA) [9] = assay: MBC, plating onto TSA; format: cell-based, Staphylococcus aureus; details: Staphylococcus aureus, MRSA|USA500
[10] = tested on: methicillin-resistant Staphylococcus aureus (MRSA) ATCC 43300; assay: MIC, broth microdilution; format: cell-based; details: Staphylococcus aureus, ATCC43300|MRSA
S. aureus NRS107 (MRSA) [11] = assay: MIC, broth microdilution; format: cell-based, Staphylococcus aureus; details: Staphylococcus aureus, MRSA|NRS107
S. aureus VRS5 (VRSA) [12] = assay: MBC, plating onto TSA; format: cell-based, Staphylococcus aureus; details: Staphylococcus aureus, VRSA
S. aureus USA300 (MRSA) [13] = assay: MBC, plating onto TSA; format: cell-based, Staphylococcus aureus; details: Staphylococcus aureus, MRSA|USA300
S. aureus NRS119 (MRSA) [14] = assay: MBC, plating onto TSA; format: cell-based, Staphylococcus aureus; details: Staphylococcus aureus, MRSA|NRS119
S. aureus VRS4 (VRSA) [15] = assay: MBC, plating onto TSA; format: cell-based, Staphylococcus aureus; details: Staphylococcus aureus, VRSA
S. aureus USA300 (MRSA) [16] = assay: MIC, broth microdilution; format: cell-based, Staphylococcus aureus; details: Staphylococcus aureus, MRSA|USA300
[17] = tested on: human embryonic kidney (HEK293) cell line; assay: In vitro cytotoxicity, MTS assay; details: 40 μg/mL
three VRSA strains = assay: MIC against VRSA strains; format: cell-based; details: Staphylococcus aureus
S. aureus NRS107 (MRSA) [18] = assay: MBC, plating onto TSA; format: cell-based, Staphylococcus aureus; details: Staphylococcus aureus, MRSA|NRS107
[19] = tested on: S. aureus ATCC 43300 (MRSA); assay: MBC, plating onto TSA; format: cell-based, Staphylococcus aureus; details: Staphylococcus aureus, ATCC43300|MRSA
S. aureus NRS119 (MRSA) [20] = assay: MIC, broth microdilution; format: cell-based, Staphylococcus aureus; details: Staphylococcus aureus, MRSA|NRS119
S. aureus NRS19 (VISA) [21] = assay: MBC, plating onto TSA; format: cell-based, Staphylococcus aureus; details: Staphylococcus aureus, NRS19|VISA
S. aureus NRS1 (VISA) [22] = assay: MBC, plating onto TSA; format: cell-based, Staphylococcus aureus; details: Staphylococcus aureus, NRS1|VISA
S. aureus NRS37 (VISA) [23] = assay: MIC, broth microdilution; format: cell-based, Staphylococcus aureus; details: Staphylococcus aureus, NRS37|VISA
S. aureus VRS5 (VRSA) [24] = assay: MIC, broth microdilution; format: cell-based, Staphylococcus aureus; details: Staphylococcus aureus, VRSA
S. aureus VRS1 (VRSA) [25] = assay: MBC, plating onto TSA; format: cell-based, Staphylococcus aureus; details: Staphylococcus aureus, VRSA
S. aureus NRS1 (VISA) [26] = assay: MIC, broth microdilution; format: cell-based, Staphylococcus aureus; details: Staphylococcus aureus, NRS1|VISA
S. aureus USA 400 (MRSA) [27] = assay: MIC, broth microdilution; format: cell-based, Staphylococcus aureus; details: Staphylococcus aureus, MRSA|USA400
two VISA isolates = assay: MIC against VISA isolates; format: cell-based; details: Staphylococcus aureus
MRSA USA300 = assay: Time-kill analysis; format: cell-based, Staphylococcus aureus; details: MRSA USA300, 3 × MIC, 37 °C
How it was run: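 Late-log-phase cells diluted to ~1 × 10^8 CFU/mL in MHB and exposed to test compound or vancomycin in triplicate at 37 °C. 20 μL samples taken at 0, 2, 4, 6, 8, 10, 12 and 24 h, serially diluted in PBS, and plated on TSA. Plates incubated 18–20 h at 37 °C, then viable CFU/mL counted. Data given as mean ± standard deviation.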

SMILES | MIC (S. aureus USA500 (MRSA) [1]) [µg/mL] | MBC (S. aureus NRS194 (MRSA) [2]) [µg/mL] | MIC (S. aureus NRS19 (VISA) [3]) [µg/mL] | MBC (S. aureus USA 400 (MRSA) [4]) [µg/mL] | MIC (S. aureus NRS194 (MRSA) [5]) [µg/mL] | MIC (S. aureus VRS1 (VRSA) [6]) [µg/mL] | MIC (S. aureus VRS4 (VRSA) [7]) [µg/mL] | MBC (S. aureus NRS37 (VISA) [8]) [µg/mL] | MBC (S. aureus USA500 (MRSA) [9]) [µg/mL] | MIC (S. aureus NRS107 (MRSA) [11]) [µg/mL] | MBC (S. aureus VRS5 (VRSA) [12]) [µg/mL] | MBC (S. aureus USA300 (MRSA) [13]) [µg/mL] | MBC (S. aureus NRS119 (MRSA) [14]) [µg/mL] | MBC (S. aureus VRS4 (VRSA) [15]) [µg/mL] | MIC (S. aureus USA300 (MRSA) [16]) [µg/mL] | MIC (three VRSA strains) [µg/mL] | MBC (S. aureus NRS107 (MRSA) [18]) [µg/mL] | MBC [19] [µg/mL] | MIC (S. aureus NRS119 (MRSA) [20]) [µg/mL] | MBC (S. aureus NRS19 (VISA) [21]) [µg/mL] | other results
[H]/N=C(\N)NN=C(C)c1sc(-c2ccc(-c3ccc(C(F)(F)F)cc3)cc2)nc1C [22c, (E)-2-(1-(4-Methyl-2-(4′-(trifluoromethyl)-[1,1′-biphenyl]-4-yl)thiazol-5-yl)ethylidene)hydrazinecarboximidamide] | 3.3 (≈ 7.9 µM) | 13.3 (≈ 31.9 µM) | 3.3 (≈ 7.9 µM) | 13.3 (≈ 31.9 µM) | 6.7 (≈ 16 µM) | 6.7 (≈ 16 µM) | 6.7 (≈ 16 µM) | 3.3 (≈ 7.9 µM) | 3.3 (≈ 7.9 µM) | 3.3 (≈ 7.9 µM) | 6.7 (≈ 16 µM) | 6.7 (≈ 16 µM) | 6.7 (≈ 16 µM) | 6.7 (≈ 16 µM) | 6.7 (≈ 16 µM) | 6.7 (≈ 16 µM) | 6.7 (≈ 16 µM) | 3.3 (≈ 7.9 µM) | 6.7 (≈ 16 µM) | 3.3 (≈ 7.9 µM) | MIC ([10]; MRSA ATCC 43300): 3.3 µg/mL (≈ 7.9 µM); toxicity to mammalian cells (MTS assay) [17]: toxic; MBC (S. aureus NRS1 (VISA) [22]): 3.3 µg/mL (≈ 7.9 µM); MIC (S. aureus NRS37 (VISA) [23]): 3.3 µg/mL (≈ 7.9 µM); MIC (S. aureus VRS5 (VRSA) [24]): 6.7 µg/mL (≈ 16 µM); MBC (S. aureus VRS1 (VRSA) [25]): 6.7 µg/mL (≈ 16 µM); MIC (S. aureus NRS1 (VISA) [26]): 3.3 µg/mL (≈ 7.9 µM); MIC (S. aureus USA 400 (MRSA) [27]): 6.7 µg/mL (≈ 16 µM)
CN[C@H](CC(C)C)C(=O)N[C@H]1C(=O)N[C@@H](CC(N)=O)C(=O)N[C@H]2C(=O)N[C@H]3C(=O)N[C@H](C(=O)N[C@H](C(=O)O)c4cc(O)cc(O)c4-c4cc3ccc4O)[C@H](O)c3ccc(c(Cl)c3)Oc3cc2cc(c3O[C@@H]2O[C@H](CO)[C@@H](O)[C@H](O)[C@H]2O[C@H]2C[C@](C)(N)[C@H](O)[C@H](C)O2)Oc2ccc(cc2Cl)[C@H]1O [Vancomycin, reference compound] | 0.7 (≈ 0.483 µM) | 0.7 (≈ 0.483 µM) | < 1.5 | 0.7 (≈ 0.483 µM) | 0.7 (≈ 0.483 µM) | > 190 | > 190 | 3 (≈ 2.07 µM) | 0.7 (≈ 0.483 µM) | < 1.5 | > 190 | 0.7 (≈ 0.483 µM) | < 1.5 | > 190 | 0.7 (≈ 0.483 µM) | > 190 | < 1.5 | 0.7 (≈ 0.483 µM) | < 1.5 | < 1.5 | MIC (two VISA isolates): 3 µg/mL (≈ 2.07 µM); MIC [10]: 0.7 µg/mL (≈ 0.483 µM); time to completely eradicate MRSA growth (MRSA USA300): 24 h; MBC (S. aureus NRS1 (VISA) [22]): 3 µg/mL (≈ 2.07 µM); MIC (S. aureus NRS37 (VISA) [23]): 3 µg/mL (≈ 2.07 µM); MIC (S. aureus VRS5 (VRSA) [24]): > 190 µg/mL; MBC (S. aureus VRS1 (VRSA) [25]): > 190 µg/mL; MIC (S. aureus NRS1 (VISA) [26]): 3 µg/mL (≈ 2.07 µM); MIC (S. aureus USA 400 (MRSA) [27]): 0.7 µg/mL (≈ 0.483 µM)
